Experimental data reported in ChEMBL document CHEMBL5058577, “EUbOPEN Chemogenomics Library 2 (Multiplex)” (2022).

Tested on: U2OS
Experiment: Multiplex assay against U2OS
Format: toxicity, cell-based
Conditions: human
Outline: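 Values for tubulin, mitochondrial-mass and membrane-permeability phenotypes are per cents of cells with healthy nuclei. These cells were identified by CellPathfinder machine-learning gating of live cells that had been stained at seeding with Hoechst33342, BioTracker Green Microtubule Cytoskeleton Dye, MitoTracker Red and Annexin V Alexa Fluor 680 and imaged on a CQ1 microscope at 37°C and 5% CO2 after compound addition. The gating first set Hoechst high-intensity objects apart from normal cells, then split normal cells into healthy, pyknosed or fragmented nuclei, and pyknosed cells into mitotic or apoptotic.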

[1] = 12 h, 1 µM, compound concentration 1 uM, replicate 1
[2] = 12 h, 1 µM, compound concentration 1 uM, replicate 2
[3] = 12 h, 10 µM, compound concentration 10 uM, replicate 1
[4] = 12 h, 10 µM, compound concentration 10 uM, replicate 2
[5] = 24 h, 1 µM, compound concentration 1 uM, replicate 1
[6] = 24 h, 1 µM, compound concentration 1 uM, replicate 2
[7] = 24 h, 10 µM, compound concentration 10 uM, replicate 1
[8] = 24 h, 10 µM, compound concentration 10 uM, replicate 2
[9] = 48 h, 1 µM, compound concentration 1 uM, replicate 1
[10] = 48 h, 1 µM, compound concentration 1 uM, replicate 2
[11] = 48 h, 10 µM, compound concentration 10 uM, replicate 1
[12] = 48 h, 10 µM, compound concentration 10 uM, replicate 2

Cl.N=C(N)NC(=O)Cc1c(Cl)cccc1Cl [GUANFACINE HYDROCHLORIDE]
Population Apoptotic (%) [1]: 80% | Population Fragmented Nuclei (%) [1]: 28% | Population Healthy Nuclei (%) [1]: 55% | Population Hoechst High Intensity Objects (%) [1]: 4% | Population Membrane Permeable-Phenotype (%) [1]: 5% | Population Mitochondria Different-Phenotype (%) [1]: 1% | Population Mitotic Cells (%) [1]: 19% | Population Normal (%) [1]: 95% | Population Pyknosed Nuclei (%) [1]: 16% | Population Tubulin-Different-Phenotype (%) [1]: 2% | Total Cell Count [1]: 165 | Population Apoptotic (%) [2]: 100% | Population Fragmented Nuclei (%) [2]: 20% | Population Healthy Nuclei (%) [2]: 72% | Population Hoechst High Intensity Objects (%) [2]: 2% | Population Membrane Permeable-Phenotype (%) [2]: 8% | Population Mitochondria Different-Phenotype (%) [2]: 2% | Population Mitotic Cells (%) [2]: 0% | Population Normal (%) [2]: 97% | Population Pyknosed Nuclei (%) [2]: 7% | Population Tubulin-Different-Phenotype (%) [2]: 6% | Total Cell Count [2]: 129 | Population Apoptotic (%) [3]: 87% | Population Fragmented Nuclei (%) [3]: 27% | Population Healthy Nuclei (%) [3]: 61% | Population Hoechst High Intensity Objects (%) [3]: 1% | Population Membrane Permeable-Phenotype (%) [3]: 10% | Population Mitochondria Different-Phenotype (%) [3]: 3% | Population Mitotic Cells (%) [3]: 12% | Population Normal (%) [3]: 98% | Population Pyknosed Nuclei (%) [3]: 11% | Population Tubulin-Different-Phenotype (%) [3]: 7% | Total Cell Count [3]: 280 | Population Apoptotic (%) [4]: 77% | Population Fragmented Nuclei (%) [4]: 18% | Population Healthy Nuclei (%) [4]: 74% | Population Membrane Permeable-Phenotype (%) [4]: 12% | Population Mitochondria Different-Phenotype (%) [4]: 7% | Population Mitotic Cells (%) [4]: 22% | Population Pyknosed Nuclei (%) [4]: 7% | Population Tubulin-Different-Phenotype (%) [4]: 10% | Total Cell Count [4]: 130 | Population Apoptotic (%) [5]: 75% | Population Fragmented Nuclei (%) [5]: 32% | Population Healthy Nuclei (%) [5]: 56% | Population Hoechst High Intensity Objects (%) [5]: 3% | Population Membrane Permeable-Phenotype (%) [5]: 5% | Population Mitochondria Different-Phenotype (%) [5]: 3% | Population Mitotic Cells (%) [5]: 25% | Population Normal (%) [5]: 96% | Population Pyknosed Nuclei (%) [5]: 10% | Population Tubulin-Different-Phenotype (%) [5]: 2% | Total Cell Count [5]: 194 | Population Apoptotic (%) [6]: 83% | Population Fragmented Nuclei (%) [6]: 18% | Population Healthy Nuclei (%) [6]: 74% | Population Hoechst High Intensity Objects (%) [6]: 0% | Population Membrane Permeable-Phenotype (%) [6]: 8% | Population Mitochondria Different-Phenotype (%) [6]: 4% | Population Mitotic Cells (%) [6]: 16% | Population Normal (%) [6]: 99% | Population Pyknosed Nuclei (%) [6]: 7% | Population Tubulin-Different-Phenotype (%) [6]: 5% | Total Cell Count [6]: 160 | Population Apoptotic (%) [7]: 84% | Population Fragmented Nuclei (%) [7]: 25% | Population Healthy Nuclei (%) [7]: 64% | Population Hoechst High Intensity Objects (%) [7]: 0% | Population Membrane Permeable-Phenotype (%) [7]: 9% | Population Mitochondria Different-Phenotype (%) [7]: 2% | Population Mitotic Cells (%) [7]: 15% | Population Normal (%) [7]: 99% | Population Pyknosed Nuclei (%) [7]: 9% | Population Tubulin-Different-Phenotype (%) [7]: 4% | Total Cell Count [7]: 326 | Population Apoptotic (%) [8]: 83% | Population Fragmented Nuclei (%) [8]: 15% | Population Healthy Nuclei (%) [8]: 76% | Population Hoechst High Intensity Objects (%) [8]: 2% | Population Membrane Permeable-Phenotype (%) [8]: 10% | Population Mitochondria Different-Phenotype (%) [8]: 4% | Population Mitotic Cells (%) [8]: 16% | Population Normal (%) [8]: 97% | Population Pyknosed Nuclei (%) [8]: 7% | Population Tubulin-Different-Phenotype (%) [8]: 5% | Total Cell Count [8]: 160 | Population Apoptotic (%) [9]: 89% | Population Fragmented Nuclei (%) [9]: 28% | Population Healthy Nuclei (%) [9]: 60% | Population Hoechst High Intensity Objects (%) [9]: 2% | Population Membrane Permeable-Phenotype (%) [9]: 4% | Population Mitochondria Different-Phenotype (%) [9]: 3% | Population Mitotic Cells (%) [9]: 10% | Population Normal (%) [9]: 97% | Population Pyknosed Nuclei (%) [9]: 10% | Population Tubulin-Different-Phenotype (%) [9]: 3% | Total Cell Count [9]: 262 | Population Apoptotic (%) [10]: 90% | Population Fragmented Nuclei (%) [10]: 16% | Population Healthy Nuclei (%) [10]: 73% | Population Hoechst High Intensity Objects (%) [10]: 3% | Population Membrane Permeable-Phenotype (%) [10]: 8% | Population Mitochondria Different-Phenotype (%) [10]: 4% | Population Mitotic Cells (%) [10]: 9% | Population Normal (%) [10]: 96% | Population Tubulin-Different-Phenotype (%) [10]: 6% | Total Cell Count [10]: 217 | Population Apoptotic (%) [11]: 90% | Population Fragmented Nuclei (%) [11]: 21% | Population Healthy Nuclei (%) [11]: 68% | Population Hoechst High Intensity Objects (%) [11]: 2% | Population Membrane Permeable-Phenotype (%) [11]: 8% | Population Mitochondria Different-Phenotype (%) [11]: 3% | Population Mitotic Cells (%) [11]: 9% | Population Normal (%) [11]: 97% | Population Pyknosed Nuclei (%) [11]: 10% | Population Tubulin-Different-Phenotype (%) [11]: 4% | Total Cell Count [11]: 440 | Population Apoptotic (%) [12]: 95% | Population Fragmented Nuclei (%) [12]: 14% | Population Healthy Nuclei (%) [12]: 74% | Population Hoechst High Intensity Objects (%) [12]: 1% | Population Membrane Permeable-Phenotype (%) [12]: 10% | Population Mitochondria Different-Phenotype (%) [12]: 1% | Population Mitotic Cells (%) [12]: 4% | Population Normal (%) [12]: 98% | Population Pyknosed Nuclei (%) [12]: 11% | Population Tubulin-Different-Phenotype (%) [12]: 3% | Total Cell Count [12]: 213
